No end group written: not given here.

Test [1] deals with endothelial and tumor cells. Description: Cell migration/invasion assays, endothelial and tumor cells. The test is classed as cell-based, human. The note with it: SCNH2 10 pM, APL-13 10 nM, SM inhibitors 10 μM, n = 3. In a few lines:
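Chemotaxis plates: agonist peptides and 10 μM small-molecule inhibitors or 100 μg/ml immune IgG in FBS-free medium in the lower wells; 8000-10,000 cells/well (e.g. HUVEC) in FBS-free medium on the upper membrane, uncoated for migration or rat-tail collagen I-coated for invasion. Incubated 5-24 h at 37 °C/5% CO2/100% humidity. Membranes methanol-fixed, stained with 0.5% crystal violet, upper cells removed, underside cells photographed and counted.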

In a further test the test system is PI3K/Akt in HMEC-1 cells. Description: Western blot, peptide-induced PI3K/Akt phosphorylation in HMEC-1. Type of test: cell-based, human. Background: Immunoblotting shows a protein as a band on a membrane.
A further test concerns PI3K/Akt in MCF-7 cells. Description: Western blot, peptide-induced PI3K/Akt phosphorylation in MCF-7. The test is classed as cell-based, human.
The subject of test [2] is p44/42 MAPK in HMEC-1 cells.
Test [3] concerns p44/42 MAPK signaling pathway in MCF-7 cells.
The test system of test [4] is PI3K/Akt and p44/42 MAPK signaling pathways. Description: CTX/PTX sensitivity assay. The test is classed as cell-based.
Test [5] deals with SCNH2 receptor in enriched MB435 cells. Description: FACS binding inhibition assay with bSCNH2/SA488, enriched MB435. The note with it: enriched MB435, 50 μM peptide, 5 μM bSCNH2 + 10 μg/ml SA488, FACS. On the set-up: species or system human. In general terms: In flow cytometry, cells or beads pass a laser one at a time.
The subject of test [6] is P-PI3K/Akt in NMuMG cells. The test can be described thus: Western blot, phosphorylation of PI3K/Akt in NMuMG. The test is classed as cell-based, murine. The settings on record: maximum of dose response.
The next test concerns HUVEC cells. The test can be described thus: Cell migration assay, HUVEC. The test is classed as cell-based, human. The settings on record: for peptide response hierarchy in molar potency for mediating cell movement: HUVEC migration. An outline of the steps: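 Transwell-type chemotaxis plate with uncoated membrane. Test peptides and VEGF-A, at a range of concentrations, in FBS-free medium in bottom wells; 8000–10,000 HUVEC/well in FBS-free medium on top. Incubated 5–24 h at 37°C/5% CO2/100% humidity. Membranes methanol-fixed 5 min and stained with 0.5% crystal violet; upper cells removed. Bottom adherent cells photographed and counted.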

Test [7] has as its system P-p44/42 MAPK in NMuMG cells. Description: Western blot, phosphorylation of p44/42 MAPK in NMuMG. Type of test: cell-based, murine. The note with it: maximum of dose response.
Test [8] concerns CAM of 10-day-old shell-less embryos. The test can be described thus: Chorioallantoic membrane in chick embryo. The test is classed as in vivo. The settings on record: 66 hours.
Another test relates to rat aortic rings. Description: Rat aortic ring assay. The test is classed as cell-based. The note with it: 6 days, p < 0.05.

In the case of `c1cc(CN2CCCNCCNCCCNCC2)ccc1CN1CCCNCCNCCCNCC1` [AMD3100], the “suppression of SCNH2 and APL-13 induced cell migration and invasion” value in test [1] is “effectively suppressed”.
For `O=c1cc(N2CCOCC2)oc2c(-c3ccccc3)cccc12` [LY294002], in test [1], the “suppression of SCNH2 and APL-13 induced cell migration and invasion” value was “effectively suppressed”. Moreover, in the test with PI3K/Akt in HMEC-1 cells, the “inhibition of APL-13 induced phosphorylation of PI3K/Akt” value is 98% and the “inhibition of SCNH2 induced phosphorylation of PI3K/Akt” value worked out at 96%. In addition, in the test with PI3K/Akt in MCF-7 cells, the “block of APL-13 induced phosphorylation of PI3K/Akt” value is recorded as 75% and the “block of SCNH2 induced phosphorylation of PI3K/Akt” value was determined as 93%.
Consider `CC(C)(C)Cn1c(N)nc2ccc(-c3[nH]c(C(C)(C)C)nc3-c3ccc(F)cc3)nc21` [LY2228820], for which, in test [1], the “suppression of SCNH2 and APL-13 induced cell migration and invasion” value was “effectively suppressed”.
With `N#CC(=C(/N)Sc1ccccc1N)/C(C#N)=C(/N)Sc1ccccc1N` [U0126], the “suppression of APL-13 induced phosphorylation of p44/42 MAPK” value came to 95% in test [2] and 97% in [3]. For the same compound, the “suppression of SCNH2 induced phosphorylation of p44/42 MAPK” value in [2] is 98%; in test [3] it was 97%. Also, the “suppression of SCNH2 and APL-13 induced cell migration and invasion” value in test [1] is given as “effectively suppressed”.
On to Apelin-13 [APL-13], for which the “effect of CTX on peptide signaling (kinase activation)” value in [4] (CTX treatment, Western blot) is recorded as “indifferent”. For the same compound, in test [4] (PTX pretreatment overnight, 100 pM peptide 10 min), the “effect of PTX on peptide signaling (kinase activation)” value is recorded as “sensitive”. Also, in test [5], the “block of the binding of bSCNH2” value is on record as “ineffective”. In addition, the “maximum P-PI3K/Akt compared to the control” value in test [6] is reported as 8 folds. Besides, the “peptide response hierarchy in molar potency for mediating cell movement” value with HUVEC cells is on record as “SCNH2 > VEGF-A > APL-13”. The same compound displayed a maximal stimulating concentration in the test with HUVEC cells (cell migration, dose-response on HUVEC) of 10 nM. For the same compound, the “maximum P-p44/42 MAPK compared to the control” value in [7] is 5 folds. For the same compound, in test [8] (angiogenic index, p < 0.005), the “neovascularization at all of the tested concentrations” value is reported as “dramatically induced neovascularization”. For the same compound, in test [8] (p < 0.005, no statistical difference to VEGF-A at 1 nM), the “concentration inducing the maximum neovascularization” value was 100 nM. In the test on rat aortic rings, the “concentration inducing maximal vessel sprouting” value came out at 10 nM.
Turning to adrenomedullin [AM], the “block of the binding of bSCNH2” value in [5] is listed as “ineffective”.
The same measure, in the same setting: with arginine vasopressin [AVP] the entry was “ineffective”; with “gastrin-releasing peptide (VPLPAGGGTVLTKMYPRGNHWAVGHLM-NH2; UniProt P07492 24-50, looked up) [GRP]”, “ineffective”.
Turning to “luteinizing hormone-releasing hormone [LHRH]”, the “block of the binding of bSCNH2” value in [5] is “ineffective”.
As to oxytocin [OXT], the “block of the binding of bSCNH2” value in [5] is listed as “ineffective”.
As to “vascular endothelial growth factor A [VEGF-A]”, the “peptide response hierarchy in molar potency for mediating cell movement” value in the test on HUVEC cells is “SCNH2 > VEGF-A > APL-13”.
